Laboratory results published in ChEMBL document CHEMBL1127544, “A new series of photoactivatable and iodinatable linear vasopressin antagonists” (J Med Chem, 1994).

Key:
Vasopressin V1a receptor [1] = biological target: T1, Vasopressin V1a receptor (Rattus norvegicus, UniProt P30560); experiment: Inhibition constant for V1a receptor of rat liver membrane
Outline: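 Competition binding on rat liver membranes (male rat), 5 or 10 μg/assay, 45 min at 30 °C in the dark. Unlabeled peptide 10^-11 to 10^-7 or 10^-6 M against 60 pM [125I]Phaa-D-Tyr(Me)-Phe-Gln-Asn-Arg-Pro-Arg-Tyr-NH2. Nonspecific binding with 1 μM vasopressin. Separation by GF/C filtration. Ki = IC50 × Kd/(Kd + [tracer]), tracer Kd 0.06 nM. Triplicates.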

Oxytocin receptor = biological target: T2, Oxytocin receptor (Rattus norvegicus, UniProt P70536); experiment: Tested for inhibition constant at OT receptor of rat mammary glands
T2 sequence (P70536 whole entry): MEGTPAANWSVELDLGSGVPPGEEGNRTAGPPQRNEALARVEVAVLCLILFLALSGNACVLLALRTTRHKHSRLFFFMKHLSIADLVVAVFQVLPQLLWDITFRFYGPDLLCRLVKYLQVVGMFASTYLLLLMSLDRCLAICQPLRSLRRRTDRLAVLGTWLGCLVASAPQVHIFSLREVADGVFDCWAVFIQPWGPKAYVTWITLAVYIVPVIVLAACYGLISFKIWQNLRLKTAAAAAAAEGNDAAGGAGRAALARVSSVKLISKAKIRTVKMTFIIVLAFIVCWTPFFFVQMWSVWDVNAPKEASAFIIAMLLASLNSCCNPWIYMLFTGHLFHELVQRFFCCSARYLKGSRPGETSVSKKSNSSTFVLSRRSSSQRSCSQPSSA
Outline: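 Rat mammary gland membranes (female rat), 2 or 5 μg/assay, 45 min at 30 °C in 50 mM Tris-HCl pH 7.4, 5 mM MgCl2, 1 mg/mL BSA. Competition against 60 pM [125I]d(CH2)5[Tyr(Me)2,Thr4,Orn8,Tyr-NH2 9]VT. Nonspecific binding with 1 μM oxytocin. Filtration over GF/C. Triplicate determinations.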

Vasopressin V1a receptor [2] = biological target: T1, Vasopressin V1a receptor; experiment: Tested for dissociation constant at V1a receptor of rat liver membrane
Outline: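 Saturation binding of the 125I-labeled azido analogues on rat liver membranes (5 μg), rising labeled-ligand concentrations, run as the competition protocol (45 min, 30 °C, Tris-HCl pH 7.4, MgCl2, BSA, filtration). Nonspecific binding with 250-fold excess of the matching unlabeled analogue. Kd from Scatchard plot. Triplicate values, three independent experiments.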

Vasopressin V2 receptor = Vasopressin V2 receptor (Rattus norvegicus, UniProt Q00788); experiment: Tested for inhibition constant at V2 receptor of rat kidney membrane
Outline: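 Rat renal medullary membranes (male rat, freshly prepared), 28.5 μg/assay, 45 min at 30 °C in 50 mM Tris-HCl pH 7.4, 5 mM MgCl2, 1 mg/mL BSA. Competition against 10^-9 M [3H]AVP. Nonspecific binding with 1 μM vasopressin. Filtration over GF/C. Triplicate determinations.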

Vasopressin V1a receptor [3] = biological target: T1, Vasopressin V1a receptor; experiment: Tested for inhibition constant determined from vasopressin induced inositol phosphates accumulation performed on WRK1 cell line of V1a receptor subtype; assay type: cell-based
Outline: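 WRK1 cells prelabeled 3 days with myo-[3H]inositol (2 μCi/mL), then serum-starved 30 min. Preincubated 15 min at 37 °C in PBS with 10 mM LiCl, 1 mg/mL BSA and analogue, then 3 nM AVP or vehicle for 6 min. Stopped with perchloric acid. Total inositol phosphates separated on Dowex. Ki act derived from the antagonism curves. At least three experiments in duplicate.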

T1 sequence (P30560 whole entry): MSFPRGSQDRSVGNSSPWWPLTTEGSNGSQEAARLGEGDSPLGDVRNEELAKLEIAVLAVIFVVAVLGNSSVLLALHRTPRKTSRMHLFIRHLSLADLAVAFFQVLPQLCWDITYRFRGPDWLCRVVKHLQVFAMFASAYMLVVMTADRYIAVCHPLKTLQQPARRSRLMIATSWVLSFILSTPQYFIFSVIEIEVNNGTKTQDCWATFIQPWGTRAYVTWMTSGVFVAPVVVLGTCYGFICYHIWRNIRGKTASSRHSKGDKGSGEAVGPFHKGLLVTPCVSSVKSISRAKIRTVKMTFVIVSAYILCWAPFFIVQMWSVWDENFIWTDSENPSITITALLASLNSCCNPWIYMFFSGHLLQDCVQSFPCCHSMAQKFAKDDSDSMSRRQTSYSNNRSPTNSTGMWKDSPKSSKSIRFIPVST
Vasopressin V2 receptor, sequence (Q00788 whole entry): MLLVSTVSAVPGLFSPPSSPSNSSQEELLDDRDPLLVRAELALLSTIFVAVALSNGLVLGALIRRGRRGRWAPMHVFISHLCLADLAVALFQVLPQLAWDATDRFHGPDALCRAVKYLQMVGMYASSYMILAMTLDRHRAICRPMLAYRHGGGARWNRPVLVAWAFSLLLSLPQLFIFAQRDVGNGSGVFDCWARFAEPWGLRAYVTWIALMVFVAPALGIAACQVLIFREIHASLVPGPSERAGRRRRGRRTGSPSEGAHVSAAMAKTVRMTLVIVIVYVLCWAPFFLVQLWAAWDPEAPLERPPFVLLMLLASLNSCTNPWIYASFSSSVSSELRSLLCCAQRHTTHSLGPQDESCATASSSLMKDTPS

SMILES	Ki (Vasopressin V1a receptor [1]) [nM]	Ki (Oxytocin receptor) [nM]	Kd (Vasopressin V1a receptor [2]) [nM]	Ki (Vasopressin V2 receptor) [nM]	Ki (Vasopressin V1a receptor [3]) [nM]
COc1ccc(C[C@@H](NC(=O)CCc2cccc(N=[N+]=[N-])c2)C(=O)N[C@@H](Cc2ccccc2)C(=O)N[C@@H](CCC(N)=O)C(=O)N[C@@H](CC(N)=O)C(=O)N[C@@H](CCCNC(=N)N)C(=O)N2CCC[C@H]2C(=O)N[C@@H](CCCNC(=N)N)C(=O)N[C@@H](Cc2ccc(O)cc2)C(N)=O)cc1 (stereo in doubt; 21)	0.27	1.4	0.054	16	0.13
COc1ccc(C[C@@H](NC(=O)Cc2cccc(N=[N+]=[N-])c2)C(=O)N[C@@H](Cc2ccccc2)C(=O)N[C@@H](CCC(N)=O)C(=O)N[C@@H](CC(N)=O)C(=O)N[C@@H](CCCNC(=N)N)C(=O)N2CCC[C@H]2C(=O)N[C@@H](CCCNC(=N)N)C(=O)N[C@@H](Cc2ccc(O)cc2)C(N)=O)cc1 (stereo in doubt; 14)	0.31	–	–	–	–
COc1ccc(C[C@@H](NC(=O)Cc2ccc(N=[N+]=[N-])cc2)C(=O)N[C@@H](Cc2ccccc2)C(=O)N[C@@H](CCC(N)=O)C(=O)N[C@@H](CC(N)=O)C(=O)N[C@@H](CCCNC(=N)N)C(=O)N2CCC[C@H]2C(=O)N[C@@H](CCCNC(=N)N)C(=O)N[C@@H](Cc2ccc(O)cc2)C(N)=O)cc1 (stereo in doubt; 18)	0.59	4.8	0.15	8	0.2
COc1ccc(C[C@@H](NC(=O)CCc2ccc(N=[N+]=[N-])cc2)C(=O)N[C@@H](Cc2ccccc2)C(=O)N[C@@H](CCC(N)=O)C(=O)N[C@@H](CC(N)=O)C(=O)N[C@@H](CCCN=C(N)N)C(=O)N2CCC[C@H]2C(=O)N[C@@H](CCCN=C(N)N)C(=O)N[C@@H](Cc2ccc(O)cc2)C(N)=O)cc1 (stereo in doubt; 20)	0.47	37.7	0.19	1.6	0.11
COc1ccc(C[C@@H](NC(=O)CCCc2ccc(N=[N+]=[N-])cc2)C(=O)N[C@@H](Cc2ccccc2)C(=O)N[C@@H](CCC(N)=O)C(=O)N[C@@H](CC(N)=O)C(=O)N[C@@H](CCCN=C(N)N)C(=O)N2CCC[C@H]2C(=O)N[C@@H](CCCN=C(N)N)C(=O)N[C@@H](Cc2ccc(O)cc2)C(N)=O)cc1 (stereo in doubt; 22)	–	18	–	–	–
COc1ccc(C[C@@H](NC(=O)c2ccc(N=[N+]=[N-])cc2)C(=O)N[C@@H](Cc2ccccc2)C(=O)N[C@@H](CCC(N)=O)C(=O)N[C@@H](CC(N)=O)C(=O)N[C@@H](CCCNC(=N)N)C(=O)N2CCC[C@H]2C(=O)N[C@@H](CCCNC(=N)N)C(=O)N[C@@H](Cc2ccc(O)cc2)C(N)=O)cc1	20	–	–	–	–
COc1ccc(C[C@@H](NC(=O)c2cccc(N=[N+]=[N-])c2)C(=O)N[C@@H](Cc2ccccc2)C(=O)N[C@@H](CCC(N)=O)C(=O)N[C@@H](CC(N)=O)C(=O)N[C@@H](CCCN=C(N)N)C(=O)N2CCC[C@H]2C(=O)N[C@@H](CCCN=C(N)N)C(=O)N[C@@H](Cc2ccc(O)cc2)C(N)=O)cc1	17.8	–	–	–	–
COc1ccc(C[C@@H](NC(=O)Cc2cccc(N=[N+]=[N-])c2)C(=O)N[C@@H](Cc2ccccc2)C(=O)N[C@@H](CCC(N)=O)C(=O)N[C@@H](CC(N)=O)C(=O)N[C@@H](CCCNC(=N)N)C(=O)N2CCC[C@H]2C(=O)N[C@@H](CCCNC(=N)N)C(=O)N[C@@H](Cc2ccc(O)cc2)C(N)=O)cc1 (stereo in doubt; 19)	1.1	0.65	–	10	0.24

More lines, in order of falling Ki (Vasopressin V1a receptor [1]), values ahead:

Ki (Vasopressin V1a receptor [1]) [nM]	Ki (Oxytocin receptor) [nM]	Kd (Vasopressin V1a receptor [2]) [nM]	Ki (Vasopressin V2 receptor) [nM]	Ki (Vasopressin V1a receptor [3]) [nM]	SMILES
0.2	–	–	–	–	COc1ccc(C[C@@H](NC(=O)CCc2ccc(N=[N+]=[N-])cc2)C(=O)N[C@@H](Cc2ccccc2)C(=O)N[C@@H](CCC(N)=O)C(=O)N[C@@H](CC(N)=O)C(=O)N[C@@H](CCCN=C(N)N)C(=O)N2CCC[C@H]2C(=O)N[C@@H](CCCN=C(N)N)C(=O)N[C@@H](Cc2ccc(O)cc2)C(N)=O)cc1 (stereo in doubt; 15)
0.16	–	–	–	–	COc1ccc(C[C@@H](NC(=O)CCc2cccc(N=[N+]=[N-])c2)C(=O)N[C@@H](Cc2ccccc2)C(=O)N[C@@H](CCC(N)=O)C(=O)N[C@@H](CC(N)=O)C(=O)N[C@@H](CCCNC(=N)N)C(=O)N2CCC[C@H]2C(=O)N[C@@H](CCCNC(=N)N)C(=O)N[C@@H](Cc2ccc(O)cc2)C(N)=O)cc1 (stereo in doubt; 16)
0.12	–	–	–	–	COc1ccc(C[C@@H](NC(=O)Cc2ccc(N=[N+]=[N-])cc2)C(=O)N[C@@H](Cc2ccccc2)C(=O)N[C@@H](CCC(N)=O)C(=O)N[C@@H](CC(N)=O)C(=O)N[C@@H](CCCNC(=N)N)C(=O)N2CCC[C@H]2C(=O)N[C@@H](CCCNC(=N)N)C(=O)N[C@@H](Cc2ccc(O)cc2)C(N)=O)cc1 (stereo in doubt; 13)
0.04	–	–	–	–	COc1ccc(C[C@@H](NC(=O)CCCc2ccc(N=[N+]=[N-])cc2)C(=O)N[C@@H](Cc2ccccc2)C(=O)N[C@@H](CCC(N)=O)C(=O)N[C@@H](CC(N)=O)C(=O)N[C@@H](CCCN=C(N)N)C(=O)N2CCC[C@H]2C(=O)N[C@@H](CCCN=C(N)N)C(=O)N[C@@H](Cc2ccc(O)cc2)C(N)=O)cc1 (stereo in doubt; 17)
